{"source": "ChEMBL document CHEMBL4706563", "about": "“Triphenylethylene analogues: Design, synthesis and evaluation of antitumor activity and topoisomerase inhibitors” (Eur J Med Chem, 2020)", "format_in_all_cases": "functional", "key": {"Malme-3M": {"tested_on": "Malme-3M", "test": "Antiproliferative activity against human Malme-3M cells assessed as growth inhibition at 10 uM relative to control", "conditions": "read-out: GI", "outline": "(§1)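 Single-dose screen run by the US National Cancer Institute across its 60-human tumour cell line panel. Each compound was tested at one concentration. Percent growth inhibition was recorded for each cell line.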"}, "M14": {"tested_on": "M14", "test": "Antiproliferative activity against human M14 cells assessed as growth inhibition at 10 uM relative to control", "conditions": "read-out: GI", "outline": "as §1"}, "MDA-MB-435": {"tested_on": "MDA-MB-435", "test": "Antiproliferative activity against human MDA-MB-435 cells assessed as growth inhibition at 10 uM relative to control", "conditions": "read-out: GI", "outline": "as §1"}, "SK-MEL-2": {"tested_on": "SK-MEL-2", "test": "Antiproliferative activity against human SK-MEL-2 cells assessed as growth inhibition at 10 uM relative to control", "conditions": "read-out: GI", "outline": "as §1"}, "SK-MEL-28": {"tested_on": "SK-MEL-28", "test": "Antiproliferative activity against human SK-MEL-28 cells assessed as growth inhibition at 10 uM relative to control", "conditions": "read-out: GI", "outline": "(§2)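 NCI 60 human tumour cell line panel screen. Compounds tested at a single dose and growth inhibition (%) determined for each line.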"}, "SK-MEL-5": {"tested_on": "SK-MEL-5", "test": "Antiproliferative activity against human SK-MEL-5 cells assessed as growth inhibition at 10 uM relative to control", "conditions": "read-out: GI", "outline": "as §2"}, "UACC-257": {"tested_on": "UACC-257", "test": "Antiproliferative activity against human UACC-257 cells assessed as growth inhibition at 10 uM relative to control", "conditions": "read-out: GI", "outline": "as §2"}, "UACC-62": {"tested_on": "UACC-62", "test": "Antiproliferative activity against human UACC-62 cells assessed as growth inhibition at 10 uM relative to control", "conditions": "read-out: GI", "outline": "as §2"}, "IGROV-1": {"tested_on": "IGROV-1", "test": "Antiproliferative activity against human IGROV-1 cells assessed as growth inhibition at 10 uM relative to control", "conditions": "read-out: GI", "outline": "as §1"}, "OVCAR-3": {"tested_on": "OVCAR-3", "test": "Antiproliferative activity against human OVCAR-3 cells assessed as growth inhibition at 10 uM relative to control", "conditions": "read-out: GI", "outline": "as §1"}, "OVCAR-4": {"tested_on": "OVCAR-4", "test": "Antiproliferative activity against human OVCAR-4 cells assessed as growth inhibition at 10 uM relative to control", "conditions": "read-out: GI", "outline": "as §1"}, "NCI/ADR-RES": {"tested_on": "NCI/ADR-RES", "test": "Antiproliferative activity against human NCI/ADR-RES cells assessed as growth inhibition at 10 uM relative to control", "conditions": "read-out: GI", "outline": "as §1"}, "SK-OV-3": {"tested_on": "SK-OV-3", "test": "Antiproliferative activity against human SK-OV-3 cells assessed as growth inhibition at 10 uM relative to control", "conditions": "read-out: GI", "outline": "as §2"}, "786-0": {"tested_on": "786-0", "test": "Antiproliferative activity against human 786-0 cells assessed as growth inhibition at 10 uM relative to control", "conditions": "read-out: GI", "outline": "as §1"}, "A498": {"tested_on": "A498", "test": "Antiproliferative activity against human A498 cells assessed as growth inhibition at 10 uM relative to control", "conditions": "read-out: GI", "outline": "as §1"}, "ACHN": {"tested_on": "ACHN", "test": "Antiproliferative activity against human ACHN cells assessed as growth inhibition at 10 uM relative to control", "conditions": "read-out: GI", "outline": "as §1"}, "CAKI-1": {"tested_on": "CAKI-1", "test": "Antiproliferative activity against human CAKI-1 cells assessed as growth inhibition at 10 uM relative to control", "conditions": "read-out: GI", "outline": "as §1"}, "SN12C": {"tested_on": "SN12C", "test": "Antiproliferative activity against human SN12C cells assessed as growth inhibition at 10 uM relative to control", "conditions": "read-out: GI", "outline": "as §2"}, "TK-10": {"tested_on": "TK-10", "test": "Antiproliferative activity against human TK-10 cells assessed as growth inhibition at 10 uM relative to control", "conditions": "read-out: GI", "outline": "as §2"}, "UO-31": {"tested_on": "UO-31", "test": "Antiproliferative activity against human UO-31 cells assessed as growth inhibition at 10 uM relative to control", "conditions": "read-out: GI", "outline": "as §2"}, "PC-3": {"tested_on": "PC-3", "test": "Antiproliferative activity against human PC-3 cells assessed as growth inhibition at 10 uM relative to control", "conditions": "read-out: GI", "outline": "as §1"}, "DU-145": {"tested_on": "DU-145", "test": "Antiproliferative activity against human DU-145 cells assessed as growth inhibition at 10 uM relative to control", "conditions": "read-out: GI", "outline": "as §1"}, "MCF7": {"tested_on": "MCF7", "test": "Antiproliferative activity against human MCF7 cells assessed as growth inhibition at 10 uM relative to control", "conditions": "read-out: GI", "outline": "as §1"}, "MDA-MB-231": {"tested_on": "MDA-MB-231", "test": "Antiproliferative activity against human MDA-MB-231 cells assessed as growth inhibition at 10 uM relative to control", "outline": "as §1"}, "Hs-578T": {"tested_on": "Hs-578T", "test": "Antiproliferative activity against human Hs-578T cells assessed as growth inhibition at 10 uM relative to control", "conditions": "read-out: GI", "outline": "as §1"}, "BT-549": {"tested_on": "BT-549", "test": "Antiproliferative activity against human BT-549 cells assessed as growth inhibition at 10 uM relative to control", "conditions": "read-out: GI", "outline": "as §1"}, "T47D": {"tested_on": "T47D", "test": "Antiproliferative activity against human T47D cells assessed as growth inhibition at 10 uM relative to control", "conditions": "read-out: GI", "outline": "as §2"}, "MDA-MB-468": {"tested_on": "MDA-MB-468", "test": "Antiproliferative activity against human MDA-MB-468 cells assessed as growth inhibition at 10 uM relative to control", "conditions": "read-out: GI", "outline": "as §1"}, "OVCAR-8": {"tested_on": "OVCAR-8", "test": "Antiproliferative activity against human OVCAR-8 cells assessed as growth inhibition at 10 uM relative to control", "conditions": "read-out: GI", "outline": "as §1"}}, "note": "Activity calls are given as the source filed them. No cut-off for these calls is given here.", "data": [{"smiles": "C/C(=C(/c1ccccc1)c1ccc(OCC(O)CN2CCOCC2)cc1)c1ccccc1", "note": "(centres undefined)", "values": [{"measurement": "inhibition of growth at 10 µM", "setting": "Malme-3M", "result": 24.8, "unit": "%"}, {"measurement": "inhibition of growth at 10 µM", "setting": "M14", "result": -45.1, "unit": "%"}, {"measurement": "inhibition of growth at 10 µM", "setting": "MDA-MB-435", "result": 9.29, "unit": "%"}, {"measurement": "inhibition of growth at 10 µM", "setting": "SK-MEL-2", "result": 1.12, "unit": "%"}, {"measurement": "inhibition of growth at 10 µM", "setting": "SK-MEL-28", "result": 10, "unit": "%"}, {"measurement": "inhibition of growth at 10 µM", "setting": "SK-MEL-5", "result": 12.9, "unit": "%"}, {"measurement": "inhibition of growth at 10 µM", "setting": "UACC-257", "result": 6.64, "unit": "%"}, {"measurement": "inhibition of growth at 10 µM", "setting": "UACC-62", "result": 3, "unit": "%"}, {"measurement": "inhibition of growth at 10 µM", "setting": "IGROV-1", "result": 3.82, "unit": "%"}, {"measurement": "inhibition of growth at 10 µM", "setting": "OVCAR-3", "result": 9.6, "unit": "%"}, {"measurement": "inhibition of growth at 10 µM", "setting": "OVCAR-4", "result": 10.7, "unit": "%"}, {"measurement": "inhibition of growth at 10 µM", "setting": "NCI/ADR-RES", "result": 6.78, "unit": "%"}, {"measurement": "inhibition of growth at 10 µM", "setting": "SK-OV-3", "result": 8.68, "unit": "%"}, {"measurement": "inhibition of growth at 10 µM", "setting": "786-0", "result": 32.9, "unit": "%"}, {"measurement": "inhibition of growth at 10 µM", "setting": "A498", "result": 8.44, "unit": "%"}, {"measurement": "inhibition of growth at 10 µM", "setting": "ACHN", "result": 1.16, "unit": "%"}, {"measurement": "inhibition of growth at 10 µM", "setting": "CAKI-1", "result": 19.9, "unit": "%"}, {"measurement": "inhibition of growth at 10 µM", "setting": "SN12C", "result": 11.6, "unit": "%"}, {"measurement": "inhibition of growth at 10 µM", "setting": "TK-10", "result": 5.68, "unit": "%"}, {"measurement": "inhibition of growth at 10 µM", "setting": "UO-31", "result": 26.3, "unit": "%"}, {"measurement": "inhibition of growth at 10 µM", "setting": "PC-3", "result": 28.2, "unit": "%"}, {"measurement": "inhibition of growth at 10 µM", "setting": "DU-145", "result": 1.88, "unit": "%"}, {"measurement": "inhibition of growth at 10 µM", "setting": "MCF7", "result": 15.8, "unit": "%"}, {"measurement": "growth inhibition (GI)", "setting": "MDA-MB-231", "result": "inactive"}, {"measurement": "inhibition of growth at 10 µM", "setting": "Hs-578T", "result": 9.19, "unit": "%"}, {"measurement": "inhibition of growth at 10 µM", "setting": "BT-549", "result": 6.69, "unit": "%"}, {"measurement": "inhibition of growth at 10 µM", "setting": "T47D", "result": 39.7, "unit": "%"}, {"measurement": "inhibition of growth at 10 µM", "setting": "MDA-MB-468", "result": 14.9, "unit": "%"}, {"measurement": "inhibition of growth at 10 µM", "setting": "OVCAR-8", "result": 11.5, "unit": "%"}]}]}
